Assay results from different studies.
Protocols differ between the studies behind these lines.
Observed: enzyme activity
Action: inhibitor
BRAF: Serine/threonine-protein kinase B-raf (BRAF, Homo sapiens, UniProt P15056)
BRAF V600E: Serine/threonine-protein kinase B-raf (BRAF, Homo sapiens, UniProt P15056, V600E)

`CN(C)C1CCN(CC#Cc2nn(C3CCCC3)c3nc(NCc4ccccc4)ncc23)C1` (stereo not drawn) gave an inhibition of 1% (BRAF; FRET; 1 µM).
With `Cn1cncc1C1=CN(c2ncnc3[nH]cnc23)CCS1` the inhibition was 12.9% (BRAF; radiometric; 50 nM).
`Cc1ccc(C(CS(=O)(=O)c2ccccc2)=NNC2=NC(=O)C(=NNc3ccccc3)S2)cc1` has an inhibition of 54% (BRAF V600E; ATP luminescence; 0.1 µM).
`C=CC(=O)Nc1cc(Nc2nccc(Nc3cc(Cl)c(F)cc3C(C)(C)O)n2)c(OC)cc1N1CC[C@@H](N(C)C)C1` gave an inhibition of 4% (BRAF; 1 µM).
The inhibition of `Cc1ccc(C(CS(=O)(=O)c2ccccc2)=NNC(N)=S)cc1` is reported as 31% (BRAF V600E; ATP luminescence; 10 nM).
For `COc1cc2ncnc(Nc3ccc(Oc4ccccc4)cc3C)c2cc1OC`, the inhibition was 7% (BRAF; 1 µM).
The inhibition of `Cc1ccc(N=Nc2sc(NN=C(CS(=O)(=O)c3ccccc3)c3ccc(C)cc3)nc2C)cc1` is reported as 29% (BRAF V600E; ATP luminescence; 10 nM).
The inhibition of `O=C(CSc1nc2nccnc2c(=O)n1CCc1ccccc1)Nc1nccs1` is reported as -2% (BRAF V600E; 10 µM).
With `COc1cc(-c2cc(-c3ccc(N4CCNCC4)cc3)cnc2N)cc(OC)c1OC` the inhibition was 18% (BRAF V600E; 1 µM).
`COc1ccc(-c2csc(NN=C(CS(=O)(=O)c3ccccc3)c3ccc(F)cc3)n2)cc1` gave an inhibition of 25% (BRAF V600E; ATP luminescence; 10 nM).
For `COc1cc2nccc(Oc3ccc(NC(=O)c4c5n(n(-c6ccc(F)cc6)c4=O)CCCC5)cc3)c2cc1OC`, the inhibition was 18% (BRAF; 0.1 µM).
For `CS(=O)(=O)Nc1cccc(-c2csc(NC(=O)CSc3nc4nccnc4c(=O)n3CCc3ccccc3)n2)c1`, the inhibition was 1% (BRAF; 10 µM).
